The values that follow come from PMC5003403 (Clinical breast cancer, 2012).

Data set [1] relates to serum IGFBP-3 (IGF-binding protein 3). Description: Serum IGFBP-3 levels. The format is in vivo, human. The conditions noted are these: Day 7 (exemestane alone); mean ± SD; n 22. The procedure, abridged:
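Serum was taken at baseline, after 1 week of single-agent oral exemestane 25 mg daily (day 7), and at day 120 (±7). About 5 mL venous blood went into serum separator tubes, clotted for at least 30 min and was centrifuged at 3000 rpm for 10 min. Serum was frozen at −70°C until assay. Day differences were tested by repeated-measures ANOVA.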

Data set [2] is classed as in vivo. The conditions noted are these: human, plasma, oral, 25 mg. In outline:
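Nine patients took oral 25 mg daily with food from day 1, adding intramuscular 250 mg fulvestrant from day 8 every 28 ± 5 days. Plasma was sampled over 24 h after the day-7 dose and again after about 120 ± 7 days of combination. Samples went into prechilled heparinised tubes on ice, spun at 1000–1200g for 10–15 min at 4°C and held at about −70°C. LC-MS/MS, LLOQ 0.1 ng/mL. Noncompartmental analysis: Cmax by inspection, AUC by linear trapezoid, t1/2 = 0.693/λz.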

Data set [3] deals with serum IGF-1 (insulin-like growth factor 1). Description: Serum IGF-1 levels. The format is in vivo, human. The conditions noted are these: Day 7 (exemestane alone); mean ± SD; n 23.

Compound `C=C1C[C@@H]2[C@H](CC[C@]3(C)C(=O)CC[C@@H]23)[C@@]2(C)C=CC(=O)C=C12` [Exemestane] yielded an IGFBP-3 serum level in data set [1] of 5273 ± 1372 ng/mL. Moreover, in data set [2], the AUC(0-t) (commonly exposure summed from dosing to a finite time, without extrapolation to infinity) was 61.7 ± 17.1 ng·h/mL; the Cmax (usually the maximum level reached in the sampled fluid or tissue) turned out to be 20.1 ± 7.7 ng/mL; the half-life (usually the time needed for the level to fall by half in the phase considered) was 7.94 ± 1.32 h. For the same compound, in data set [3], the IGF-1 serum level was found to be 141 ± 55.1 ng/mL.
